Assay results gathered from unrelated publications.
Each line is one published result; the experiments were not run side by side.
Target: NUAK family SNF1-like kinase 1 (NUAK1, Homo sapiens, UniProt O60285)
Residues used in one study (O60285 1-661): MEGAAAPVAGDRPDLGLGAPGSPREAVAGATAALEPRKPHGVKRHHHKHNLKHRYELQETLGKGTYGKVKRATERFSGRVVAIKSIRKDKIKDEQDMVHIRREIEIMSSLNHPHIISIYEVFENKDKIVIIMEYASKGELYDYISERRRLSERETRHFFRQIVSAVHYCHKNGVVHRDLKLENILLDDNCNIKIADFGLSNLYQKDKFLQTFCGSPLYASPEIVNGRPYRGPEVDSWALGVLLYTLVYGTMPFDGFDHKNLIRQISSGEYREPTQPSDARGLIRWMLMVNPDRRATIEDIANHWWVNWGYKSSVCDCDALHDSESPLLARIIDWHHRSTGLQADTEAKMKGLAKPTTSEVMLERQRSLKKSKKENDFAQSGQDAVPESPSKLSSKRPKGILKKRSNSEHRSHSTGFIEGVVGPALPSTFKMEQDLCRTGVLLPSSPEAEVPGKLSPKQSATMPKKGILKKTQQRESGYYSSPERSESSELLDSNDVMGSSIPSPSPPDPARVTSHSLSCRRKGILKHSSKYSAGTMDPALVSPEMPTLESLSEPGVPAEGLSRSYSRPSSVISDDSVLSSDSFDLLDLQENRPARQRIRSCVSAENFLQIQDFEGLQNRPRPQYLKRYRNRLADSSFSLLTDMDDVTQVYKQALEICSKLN

CC(C)(C)c1cc(C=C(C#N)C#N)cc(Br)c1O
remaining activity (enzyme activity, inhibitor; 0.5 µM): 95.4%

Nc1ncc(-c2nc(N3CCOCC3)nc(N3CCOCC3)n2)c(C(F)F)n1
remaining binding (binding, competition with immobilised ligand; 10 µM): 94%

COc1ncccc1-c1cnn2ccc(N3CCN(C(=O)OC(C)C)CC3)nc12
remaining binding (binding, competition with immobilised ligand; 1 µM): 65%

Cn1cc(-c2cccc(N3CCc4c(sc5c4CC(C)(C)C5)C3=O)c2CO)cc(Nc2ccncn2)c1=O
inhibition (enzyme activity, inhibitor; 1 µM): 14%

Cc1nn(C)cc1-c1nc2c(N3CCN(Cc4ccc(Cl)cc4)CC3)c(Cl)cnc2[nH]1
remaining binding (binding, competition with immobilised ligand; 1 µM): 9.6%

Cn1cc(-c2cc(F)cc(N3CCn4c(cc5c4CCCC5)C3=O)c2CO)cc(Nc2ccc(N3CCN(C4COC4)CC3)cn2)c1=O
inhibition (enzyme activity, inhibitor; 0.1 µM): 17%

Cn1cncc1[C@](O)(COc1ccc(C#N)cc1-c1ccc(OC(F)(F)F)cc1)c1ccc(C#N)cc1
remaining binding (cell-free assay, competition with immobilised ligand; 1 µM): 81%

C#Cc1n[nH]c2c(-c3cn([C@@H](C)c4ccccn4)c(=O)[nH]c3=O)cc(F)cc12
inhibition (enzyme activity, inhibitor; 0.1 µM): 3.3%

O=c1[nH]c2ccccc2n1C1CCN(Cc2ccc(-c3[nH]c4cc5ncnc5cc4nc3-c3ccccc3)cc2)CC1
remaining signal (cell-free assay; 0.5 µM): 103%

N#CC1(c2ccccn2)CCN(Cc2cc(C(=O)O)c(=O)n3ccccc23)CC1
remaining binding (cell-free assay, competition with immobilised ligand; 1 µM): 98%

C#Cc1n[nH]c2c(-c3cn([C@@H](C)c4ccccc4)c(=O)[nH]c3=O)cc(F)cc12
inhibition (enzyme activity, inhibitor; 0.1 µM): 0.4%
